system: Plasmodium falciparum; assay: Antimalarial activity against Plasmodium falciparum FCR3/A2; format: functional, organism-based; details: FCR-3
Summary of the method: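 P. falciparum FCR-3/A2 clone cultured in vitro in 24-well plates across a wide concentration range of each compound. Compounds held as 10^-2 M DMSO stocks at -20 °C (stock, not final). Daily blood smears tracked parasite growth. IC50 (50% growth inhibition vs untreated control) came from linear regression of concentration–response data.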

First: CC(=O)O[C@H]1CC(C)(C)[C@]2(O)CCc3c(cc4occc4c3C)[C@@]2(C)[C@H]1OC(C)=O
Second: CC(=O)O[C@H]1C[C@@H](OC(C)=O)C(C)(C)[C@]2(O)CCc3c(cc4occc4c3C)[C@@]12C [CAESALDEKARINE]
The IC50 of the first is 41-fold lower: 98 nM for the first, 4000 nM for the second.

Going from C=C1c2ccoc2C[C@H]2[C@H]1CC[C@@]1(O)C(C)(C)[C@H](OC(C)=O)C[C@H](OC(C)=O)[C@]21C [CAESALPININ C] to CC(=O)O[C@H]1C[C@@H](OC(C)=O)C(C)(C)[C@]2(O)CC[C@H]3C(=O)c4ccoc4C[C@@H]3[C@@]12C [NORCAESALPININ B], the IC50 falls from 760 nM to 260 nM (2.9-fold). The second is the more potent here.

Going from CC(=O)O[C@H]1[C@@H](OC(C)=O)C(C)(C)[C@]2(O)CCc3c(cc4occc4c3C)[C@@]2(C)[C@H]1OC(C)=O to C=C1c2ccoc2C[C@H]2[C@H]1CC[C@@]1(O)C(C)(C)[C@H](OC(C)=O)[C@H](OC(C)=O)[C@H](OC(C)=O)[C@]21C, the IC50 falls from 6500 nM to 200 nM (32-fold).

Going from CC(=O)O[C@H]1CCC(C)(C)[C@]2(O)C[C@H](O)[C@H]3C(=O)c4ccoc4C[C@@H]3[C@@]12C [NORCAESALPININ E] to CC(=O)O[C@H]1CCC(C)(C)[C@]2(O)C[C@@H]3OC(=O)[C@@H]4c5ccoc5C[C@@H]([C@@H]34)[C@@]12C [CAESALMIN B], the IC50 rises from 90 nM to 800 nM (8.9-fold). The first is the more potent here.

First: CC(=O)O[C@H]1CC(C)(C)[C@]2(O)CCc3c(cc(O)c(C=O)c3C)[C@@]2(C)[C@H]1OC(C)=O [NORCAESALPININ C]
Second: CC(=O)O[C@H]1CC(C)(C)[C@]2(O)CC[C@H]3C(=O)c4ccoc4C[C@@H]3[C@@]2(C)[C@H]1OC(C)=O [NORCAESALPININ A]
The IC50 of the first is 6.2-fold higher: 5000 nM for the first, 800 nM for the second.

First: CC1(C)CC[C@H](O)[C@]2(C)[C@H]3Cc4occc4[C@H]4C(=O)O[C@@H](C[C@@]12O)[C@@H]43 [CAESALMIN G]
Second: CC(=O)O[C@H]1CCC(C)(C)[C@]2(O)[C@@H](OC(C)=O)[C@@H]3OC(=O)[C@@H]4c5ccoc5C[C@@H]([C@@H]34)[C@@]12C [CAESALPININ D]
The IC50 of the first is higher: greater than 10000 nM for the first, 800 nM for the second.

First: COC(=O)[C@@H]1c2ccoc2C[C@H]2[C@H]1[C@@H](OC(C)=O)C[C@@]1(O)C(C)(C)CC[C@H](OC(C)=O)[C@]21C [ACETOXYBONDUCELLPIN C]
Second: COC(=O)[C@@H]1c2ccoc2C[C@H]2[C@H]1C[C@H](OC(C)=O)[C@@]1(O)C(C)(C)CC[C@H](OC(C)=O)[C@]21C [CAESALPININ E]
The IC50 of the first is 11-fold lower: 600 nM for the first, 6500 nM for the second.

Going from COC(=O)[C@@H]1c2ccoc2C[C@H]2[C@H]1C[C@H](OC(C)=O)[C@@]1(O)C(C)(C)CCC(=O)[C@]21C [CAESALPININ F] to CC(=O)O[C@H]1[C@@H](OC(C)=O)C(C)(C)[C@]2(O)CC[C@H]3C(=O)c4ccoc4C[C@@H]3[C@@]2(C)[C@H]1OC(C)=O [3-O-ACETYLNORCAESALPININ A], the IC50 rises from 650 nM to 2000 nM (3.1-fold). The first is the more potent here.
